In paper PMC3409840 (ACS medicinal chemistry letters, 2012):

What was measured:
[1] = Solubility under the NF-κB reporter assay conditions; format: physicochemical; settings: 50 µM screen
p65 [2] = assay: Western blot of p65 in nuclear lysate of NF-κB-induced DU-145 cells; format: cell-based, human
In short: (§1)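 Cells were dosed with test compound at 100 μM or 25 μM, or with DMSO vehicle, and the NF-κB pathway was then induced with TNF-α. Controls were noninduced and TNF-α-induced cells, both given vehicle.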

[3] = NMR-based thiol reactivity assay with cysteamine; settings: two molar equivalents of cysteamine, DMSO-d6/D2O PBS, 1H NMR
p65 [4] = assay: Western blot of p65 in nuclear lysate of NF-κB-induced CCRF-CEM cells; format: cell-based, human
In short: as §1

DU-145 = assay: Cellular cytotoxicity by Alamar Blue staining, DU-145; format: cell-based, human; settings: for IC50 against DU-145 relative to reported IC50 of cryptocaryone: fold higher than cryptocaryone
IL-8 = assay: Secreted IL-8 protein by ELISA in TNF-α-induced DU-145 cells; format: cell-based, human
In short: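 DU-145 cells dosed with DMSO vehicle or test compound (100 μM and 33 μM), followed by TNF-α induction of the NF-κB pathway. Non-induced and induced vehicle controls were included. Secreted IL-8 protein in the cell medium was quantified by ELISA.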

IL-8 mRNA = assay: Semi-quantitative RT-PCR of IL-8 mRNA in TNF-α-induced DU-145 cells; format: cell-based, human; settings: 33 µM, lowest concentration tested
In short: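 DU-145 cells given DMSO vehicle or test compound (100 μM and 33 μM), then induced with TNF-α, alongside non-induced and induced controls. IL-8 mRNA was assessed by semiquantitative (traditional) RT-PCR, with GAPDH mRNA amplified as the reference transcript.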

NF-κB = NF-κB luciferase reporter assay in A549 cells induced with TNF-α; format: cell-based, human
In short: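 A549 lung cancer cells carrying a stably transfected luciferase reporter behind six consensus NF-κB binding-site repeats. Cells induced with TNF-α and treated with test compound at 100, 50 and 10 μM (preliminary screen at 50 μM). Non-induced and TNF-α-induced wells serve as controls. Read-out is luciferase signal. Cell viability was checked in parallel under identical conditions.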

RWPE-1 = assay: Cellular cytotoxicity by Alamar Blue staining, RWPE-1; format: cell-based, human; settings: mean ± SD
CCRF-CEM = assay: Cellular cytotoxicity by Alamar Blue staining, CCRF-CEM; format: cell-based, human; settings: 48-hr cytotoxicity assay, mean ± SD
Vero = assay: Cellular cytotoxicity by Alamar Blue staining, Vero; format: cell-based, African green monkey; settings: mean ± SD
IκBα = settings: 16 µM; cited from earlier work

CO[C@@]12C=C(Br)C(=O)C[C@@H]1/C(=C(/OC(C)=O)c1ccccc1)CC2 (racemic) [Compound 4]
solubility under the assay conditions [1]: poorly soluble under the assay conditions

CC(=O)O/C(=C1\CO[C@]2(C)C=CC(=O)C[C@H]12)c1ccccc1 (racemic) [Compound 10]
inhibition of nuclear translocation of p65 (p65 [2]; 25 µM): Partial inhibition of p65 nuclear translocation
inhibition of nuclear translocation of p65 (p65 [2]; 100 µM): completely inhibited nuclear translocation of p65
time to disappearance of vinyl proton doublets after cysteamine addition [3]: ≤ 5 min
inhibition of nuclear translocation of p65 (p65 [4]; 25 µM): Partial inhibition of p65 nuclear translocation
inhibition of nuclear translocation of p65 (p65 [4]; 100 µM): completely inhibited nuclear translocation of p65
IC50 against DU-145 relative to reported IC50 of cryptocaryone (DU-145): approximately 15 fold
secreted IL-8 levels (IL-8; 33 µM): 3,480 pg/mL

CC(=O)O/C(C)=C1\CO[C@]2(c3ccccc3)C=CC(=O)C[C@H]12 (racemic) [Compound 11]
IL-8 mRNA production (in words) (IL-8 mRNA): visibly lower levels than that of 10
inhibition of nuclear translocation of p65 (p65 [2]; 25 µM): Partial inhibition of p65 nuclear translocation
inhibition of nuclear translocation of p65 (p65 [2]; 100 µM): completely inhibited nuclear translocation of p65
enhancement in potency compared with racemic 11 (NF-κB; 50 µM): 2 fold
inhibition of nuclear translocation of p65 (p65 [4]; 25 µM): Partial inhibition of p65 nuclear translocation
inhibition of nuclear translocation of p65 (p65 [4]; 100 µM): completely inhibited nuclear translocation of p65
IC50 against DU-145 relative to reported IC50 of cryptocaryone (DU-145): approximately 15 fold
secreted IL-8 levels (IL-8; 33 µM): 2,970 pg/mL
effect on IL-8 protein levels (in words) (IL-8; highest concentration tested (100 µM)): depleted IL-8 protein levels to nearly undetectable levels

CC(=O)O/C(=C1\CO[C@]2(C)CCC(=O)C[C@H]12)c1ccccc1 (racemic) [Compound 12]
IC50 RWPE-1 (RWPE-1): no appreciable toxicity
decrease in potency compared to 11 (NF-κB; 100 µM): ~ 4 fold
reduction of NF-κB activity (NF-κB; 100 µM, highest concentration tested): 24%
IC50 DU-145 (DU-145; 48-hr cytotoxicity assay, Alamar Blue, mean ± SD): no appreciable toxicity
IC50 CCRF-CEM (CCRF-CEM): no appreciable toxicity
IC50 Vero (Vero): no appreciable toxicity
secreted IL-8 levels (IL-8; 100 µM): 4,900 pg/mL

O=C1C[C@@H]2/C(=C(O)\C=C\c3ccccc3)C(=O)C=C[C@@H]2O1 [cryptocaryone]
inhibition of IκBα degradation (in words) (IκBα): inhibit the degradation of IκBα
